Results as given in article PMC7559877 (iScience, 2020).

Key:
[1] = tested on: U937; assay: Tumoricidal activity against human lymphoma cell line U937; type: cell-based; details: U-937
[2] = tested on: Raji; assay: Tumoricidal activity against human lymphoma cell line Raji; type: cell-based
[3] = tested on: JE6.1; assay: Tumoricidal activity against human lymphoma cell line JE6.1; type: cell-based
[4] = tested on: IFN-γ; assay: IFN-γ production by CTLs derived from treated DL mice; type: in vivo; details: CD8+ T cells; text to Figure 5K
Method in brief: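 CD8+ T cells (CTLs) are taken from DL lymphoma-bearing mice treated with oral test compound plus rIL15-activated dendritic cells and compared with cells from untreated DL mice. IFN-γ is read by flow cytometry histogram. Data shown are representative of four experiments (n = 4).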

[5] = tested on: CD4+CD25+FOXP3+ Treg cells; assay: Flow cytometry of CD4+CD25+FOXP3+ Treg cells in DL mice; type: in vivo; details: in the spleen (so in the source); DL mouse 19.4%; Figure 2I
[6] = tested on: DL tumor cells; assay: In vitro tumoricidal activity; type: cell-based, murine; details: Mus musculus, read-out: growth inhibition, highest inhibition recorded
[7] = tested on: THP-1; assay: Tumoricidal activity against human lymphoma cell line THP-1; type: cell-based

## Cc1cccc(-c2nn3c(c2-c2ccnc4ccc(C(N)=O)cc24)CCC3)n1 [galunisertib]
[1]
  IC50: 0.124 µM
[2]
  IC50: 0.776 µM
[3]
  IC50: 0.164 µM
[4]
  IFN-γ in T cells derived from treated animals: 52%
[5]
  CD4+CD25+ cells: intermediate effect
[6]
  inhibition at 10 µM: ~80%
[7]
  IC50: 0.108 µM
